This is one part of a sample in which hits are shown more often than they occur.
KDM4C inh: inhibitors of human demethylase GASC-1 KDM4C | Q9H3R0 | GST-KDM4C 2-372, H3K9me3 peptide, LANCE TR-FRET | inhibition, % at 12.5 µM | 96,000 tested, 0.15% active | AID 720574;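 active = mean replicate inhibition above about 25%, with at least 55% of replicates also reaching it, limit read from the data, passing the limit was not always enough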
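System: N-terminal GST-fused human GASC-1 (KDM4C) fragment, residues 2-372 / Amount: 10 nM GST-KDM4C in enzyme reaction / Also added: H3K9me3 peptide with Fe(II)/2OG / Times: 30 min demethylation and 1 h detection at room temperature / Signal: LANCE TR-FRET / Read-out basis: Fall in 671/618 emission ratio as inhibition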
IDH1 R132H inh: blocks human IDH1 R132H reductase activity | AID 624101 | diaphorase/resazurin fluorescence, 60 min | O75874 | inhibition, % at 10 µM | 70,000 tested, 0.18% active; in the data active = inhibition above about 34%;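 also: 0% = DMSO and 100% = no enzyme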
Target sequence (O75874 whole entry R132H): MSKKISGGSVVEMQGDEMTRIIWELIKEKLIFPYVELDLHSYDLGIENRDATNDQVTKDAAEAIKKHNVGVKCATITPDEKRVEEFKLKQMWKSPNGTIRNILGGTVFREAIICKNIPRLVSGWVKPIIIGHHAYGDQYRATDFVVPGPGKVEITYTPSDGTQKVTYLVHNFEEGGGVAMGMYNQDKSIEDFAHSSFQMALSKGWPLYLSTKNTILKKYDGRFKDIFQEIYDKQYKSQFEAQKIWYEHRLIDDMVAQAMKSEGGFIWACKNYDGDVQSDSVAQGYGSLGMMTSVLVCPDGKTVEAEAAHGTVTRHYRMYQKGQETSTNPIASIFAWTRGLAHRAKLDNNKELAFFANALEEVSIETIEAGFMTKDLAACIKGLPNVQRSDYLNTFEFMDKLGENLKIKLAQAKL
Starred values were filed as active, the others as inactive; u = inconclusive; x = not tested or not shown.

SMILES	KDM4C inh	IDH1 R132H inh
COCCNC(=O)C[C@@H]1C[C@@H]2c3cc(N(C)C)ccc3O[C@@H]2[C@H](CO)O1	u	-2
CN(C)CC(=O)N[C@H]1CC[C@H](CCn2cc(CN(C)C)nn2)O[C@@H]1CO	3	0
CC(C)NC(=O)Nc1ccc2c(c1)CC(=O)N([C@@H](C)CO)C[C@@H](C)[C@H](CN(C)Cc1ccncc1)O2	1	43*
CO[C@H]1CN(C)C(=O)c2ccc(NC(=O)c3cccc(F)c3)cc2OC[C@H](C)N(C)C[C@@H]1C	0	x
Cc1ccc(NC(=O)CN(C)S(=O)(=O)c2ccccc2)c(C)c1	x	0
CC(C)CC#Cc1ccc([C@H]2[C@@H](CO)N3CCCCN(S(=O)(=O)c4ccc(F)cc4)C[C@H]23)cc1	26*	x
Cc1cc(C)c(NC(=O)CSc2nc(O)cc(=O)[nH]2)c(C)c1	x	0
CN(C)CC(=O)Nc1ccc2c(c1)[C@H]1C[C@H](CC(=O)NCc3ccccn3)O[C@H](CO)[C@H]1O2	1	0
Cc1cc(N2CCCC2)ccc1/C=C(/C#N)c1ccc(F)cc1	x	0
COC(=O)C[C@H]1C[C@H]2c3cc(N(C)C)ccc3O[C@H]2[C@H](CO)O1	43*	-18
CSc1scc(N)c1S(=O)(=O)C(C)C	x	0
Cc1ccc(S(=O)(=O)NCC[C@@H]2CC[C@H](NC(=O)CC3CC3)[C@@H](CO)O2)cc1	39*	23
Cc1cc(-c2ccc(N=Nc3cc(S(=O)(=O)O)c4ccccc4c3N)c(C)c2)ccc1N=Nc1cc(S(=O)(=O)O)c2ccccc2c1N	x	43*
COCC(=O)N(C)C[C@H]1Oc2ncc(C#CC3(O)CCCC3)cc2C(=O)N([C@@H](C)CO)C[C@H]1C	31*	13
CO[C@@H]1CN(C)C(=O)c2cc(NC(C)=O)ccc2OC[C@H](C)N(C(=O)CC2CC2)C[C@H]1C	0	0
CN(C)c1ccc2c(c1)[C@@H]1C[C@H](CC(=O)NCc3ccccc3)O[C@@H](CO)[C@@H]1O2	47*	-2
COc1cc(NS(=O)(=O)c2ccc(NC(=O)c3csc(C)c3)cc2)nc(OC)n1	x	-1
COc1ccc(C)cc1NC(=O)CN(c1ccc(Cl)cc1)S(C)(=O)=O	x	0
O=C(CN1CCOCC1)NCC[C@@H]1CC[C@H](NC(=O)Nc2ccc(F)cc2)[C@H](CO)O1	0	0
C[C@@H]1CN([C@@H](C)CO)C(=O)Cc2cc(NC(=O)C3CCCCC3)ccc2O[C@H]1CN(C)Cc1ccncc1	1	46*
Cc1nnc(SCC(=O)Nc2cccc(Cl)c2Cl)s1	x	0
Cc1cc(C(C)(C)C)c(O)c(C(C)(C)C)c1	x	-1
O=C(COc1cc(O)c2c(=O)c3ccccc3oc2c1)c1ccc(Cl)cc1	x	0
Cc1ccc(S(=O)(=O)N(C)CC(=O)Nc2ncc(C(F)(F)F)cc2Cl)cc1	x	-1

Screens (PubChem)
